Where “and” joins values, the source holds several entries; their conditions need not be identical. Identical values can stand only once.
Legend:
Canis familiaris [1] = organism: Canis familiaris; test: (§1) In vitro electrophysiological evaluation in canine cardiac Purkinje fibres reported as % change for action potential duration at 0.1-100 uM concentration range; type: functional, Canis lupus familiaris, Purkinje fiber
In short: (§2)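 Canine cardiac Purkinje fibres, intracellular microelectrode recording, paced at a basic cycle length of 1 s. APD95 and Vmax read simultaneously. Compound: 10 mM stock in deionized water, diluted into Tyrode's solution, tested over the stated concentration range. Each fibre used once as its own control. Result is % change from control, given at 10 µM or as the maximum with its concentration. M = <10% decrease or an increase in Vmax.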

Canis familiaris [2] = organism: Canis familiaris; test: as §1; type: functional, Canis lupus familiaris, Purkinje fiber; in short: as §2; remark: listed apart in the source
Canis familiaris [3] = organism: Canis familiaris; test: In vitro electrophysiological evaluation in canine cardiac ventricular muscle reported as maximum % change for functional refractory period (FRP) at 0.1-100 uM concentration range; design: species or system Canis lupus familiaris, Muscle tissue
Canis familiaris [4] = organism: Canis familiaris; test: In vitro electrophysiological evaluation in canine cardiac Purkinje fibres reported as maximum percent change Vmax concentration range of 1-100 uM; M = Minimal(<IO%increase or a decrease in CT); type: functional; settings: Canis lupus familiaris; Purkinje fiber; in short: as §2
Canis familiaris [5] = organism: Canis familiaris; test: In vitro electrophysiological activity in canine cardiac Purkinje fibres given as maximum % change for action potential duration at 0.1-100 uM concentration; type: functional, Canis lupus familiaris, Purkinje fiber
In short: (§3)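 Canine cardiac Purkinje fibres, intracellular recording at 1 s basic cycle length, over cumulative concentration ranges. Compound 10 mM stock in deionized water diluted into Tyrode's. Each fibre used once as its own control. Value is the maximum % change from control in APD at 95% repolarization, with the concentration where it occurred; both values given if a biphasic response (>20% reversal) occurred.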

Canis familiaris [6] = organism: Canis familiaris; test: In vitro electrophysiological evaluation in canine cardiac ventricular muscle reported as % change for conduction time(CT) at 0.1-100 uM concentration range; Minimal (<IO%increase or a decrease in CT); type: functional, Canis lupus familiaris, Muscle tissue
Canis familiaris [7] = organism: Canis familiaris; test: In vitro electrophysiological activity in canine cardiac Purkinje fibres given as maximum % change for action potential duration at 95% repolarization at 1 uM concentration; type: functional, Canis lupus familiaris, Purkinje fiber; in short: as §3
Canis familiaris [8] = organism: Canis familiaris; test: In vitro electrophysiological evaluation in canine cardiac Purkinje fibres reported as % change for action potential duration at 1-100 uM concentration range; type: functional, Canis lupus familiaris, Purkinje fiber; in short: as §2
Canis familiaris [9] = organism: Canis familiaris; test: In vitro electrophysiological evaluation in canine cardiac ventricular muscle reported as maximum % change for conduction time(CT) at 0.1-100 uM concentration range; Minimal (<IO%increase or a decrease in CT); type: functional, Canis lupus familiaris, Muscle tissue
In short: (§4)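 Canine right ventricle and papillary muscle strips in oxygenated Tyrode's solution, fitted with stimulating and recording electrodes. The extra-stimulus conduction-interval method was adapted for in vitro use. FRP and CT were read from a conduction-interval curve before and after various compound concentrations, and expressed as percent change from control. Compounds were taken from 10 mM deionized-water stock into Tyrode's. Each strip was used once as its own control.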

Canis familiaris [10] = organism: Canis familiaris; test: In vitro electrophysiological activity in canine cardiac Purkinje fibres given as maximum % change for action potential duration at 100 uM concentration; type: functional, Canis lupus familiaris, Purkinje fiber; in short: as §3
Canis familiaris [11] = organism: Canis familiaris; test: In vitro electrophysiological evaluation in canine cardiac ventricular muscle reported as % change for the functional refractory period (FRP) concentration range of 0.1-100 uM; design: species or system Canis lupus familiaris, Muscle tissue; in short: as §4
Canis familiaris [12] = organism: Canis familiaris; test: In vitro electrophysiological evaluation in canine cardiac Purkinje fibres reported as % change for action potential duration at 0.1-30 uM concentration range; type: functional, Canis lupus familiaris, Purkinje fiber; in short: as §2
Canis familiaris [13] = organism: Canis familiaris; test: In vitro electrophysiological activity in canine cardiac Purkinje fibres given as maximum % change for action potential duration t 100 uM concentration; type: functional, Canis lupus familiaris, Purkinje fiber; in short: as §3
Canis familiaris [14] = organism: Canis familiaris; test: In vitro electrophysiological activity in canine cardiac Purkinje fibres given as maximum % change for action potential duration at 10 uM concentration; type: functional, Canis lupus familiaris, Purkinje fiber; in short: as §3
Canis familiaris [15] = organism: Canis familiaris; test: In vitro electrophysiological evaluation in canine cardiac Purkinje fibres reported as percent change Vmax concentration range of 0.1-100 uM; Minimal (<IO%increase or a decrease in CT); type: functional; settings: Canis lupus familiaris; Purkinje fiber; in short: as §2
Canis familiaris [16] = organism: Canis familiaris; test: In vitro electrophysiological evaluation in canine cardiac Purkinje fibres reported as percent change Vmax concentration range of 0.1-100 uM; type: functional; settings: Canis lupus familiaris; Purkinje fiber; in short: as §2
Canis familiaris [17] = organism: Canis familiaris; test: In vitro electrophysiological evaluation in canine cardiac Purkinje fibres reported as maximum percent change Vmax concentration range of 0.1-30 uM; type: functional; settings: Canis lupus familiaris; Purkinje fiber; in short: as §2
Canis familiaris [18] = organism: Canis familiaris; test: In vitro electrophysiological evaluation in canine cardiac Purkinje fibres reported as percent change Vmax concentration range of 0.1-30 uM; type: functional; settings: Canis lupus familiaris; Purkinje fiber; in short: as §2
Canis familiaris [19] = organism: Canis familiaris; test: In vitro electrophysiological evaluation in canine cardiac Purkinje fibres reported as percent change Vmax concentration range of 1-100 uM; Minimal (<IO%increase or a decrease in CT; Minimal (<IO%increase or a decrease in CT); type: functional; settings: Canis lupus familiaris; Purkinje fiber; in short: as §2

Cl.Clc1ccc(CCCC2CC3CCN2CC3)cc1 (centres undefined)
APD95 (Canis familiaris [1]): 21% and 12% | APD95 (Canis familiaris [2]): 2% | FRP (Canis familiaris [3]): 25% | Vmax (Canis familiaris [4]): < 10% | APD95 (Canis familiaris [5]): 13% | CT (Canis familiaris [6]): <10% | APD95 (Canis familiaris [7]): 40% | APD95 (Canis familiaris [8]): -20% | CT (Canis familiaris [9]): <10% | APD95 (Canis familiaris [10]): 21% | FRP (Canis familiaris [11]): 25% | APD95 (Canis familiaris [12]): 30% | APD95 (Canis familiaris [13]): -20% | APD95 (Canis familiaris [14]): 30% and 12% | Vmax (Canis familiaris [15]): -13% and < 10% | Vmax (Canis familiaris [16]): -10% | Vmax (Canis familiaris [17]): < 10% | Vmax (Canis familiaris [18]): -23% | Vmax (Canis familiaris [19]): < 10%
